The structures appear in SMILES notation. Converted amounts (≈) assume the structure as drawn. Where two headings read alike, the source gives them in different places.

The subject of experiment [1] is S. pneumoniae R6. The experiment can be described thus: MIC, microbroth dilution in Mueller-Hinton broth. It counts as cell-based. Particulars: Streptococcus pneumoniae, R6, read-out: MIC SP. The method, boiled down:
(§1)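 CLSI broth microdilution in cation-adjusted Mueller-Hinton broth. Inocula were grown from MH agar colonies in MH broth, with a final inoculum of 10^5 CFU/ml. Test compound final range was 200–0.2 µg/ml, incubated 37°C for 18–20 h. MIC was the lowest concentration preventing visible growth. Runs were at least duplicate, and the mean MIC was reported.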

Experiment [2] has as its system E. coli BW25113. Nature of the experiment: MIC, microbroth dilution in Mueller-Hinton broth. It counts as cell-based, Escherichia coli. Particulars: for MIC EC MH+BP/CCCP: MH broth with 30 µg/ml 2,2′-bipyridyl and 50 µg/ml CCCP; for MIC EC +: with clavulanic acid (6µg/ml); for MIC: Escherichia coli, BW25113, read-out: MIC EC, E. coli BW25113.
For experiment [3], the system named is B. subtilis ATCC23857. Nature of the experiment: MIC, microbroth dilution in Mueller-Hinton broth. Particulars: Bacillus subtilis, ATCC23857, read-out: MIC BS. Type of experiment: cell-based. The method, boiled down:
as §1
(In broth dilution the organism is exposed to a series of concentrations in liquid medium.)

The subject of experiment [4] is S. pyogenes ATCC700294. Nature of the experiment: MIC, microbroth dilution in Mueller-Hinton broth. Type of experiment: cell-based. Particulars: Streptococcus pyogenes, ATCC700294, read-out: MIC SPy. The method, boiled down:
as §1

Experiment [5] relates to E. coli BW25113 ΔtolC derivative JW5503-1. The experiment can be described thus: MIC, microbroth dilution in Mueller-Hinton broth. It counts as cell-based, Escherichia coli. The following applies: for MIC: Escherichia coli.
Experiment [6] deals with E. faecalis ATCC33186. The experiment can be described thus: MIC, microbroth dilution in Mueller-Hinton broth. It counts as cell-based. Particulars: Enterococcus faecalis, ATCC33186, read-out: MIC EF. The method, boiled down:
as §1

Experiment [7] relates to P. aeruginosa PA01. The experiment can be described thus: MIC, microbroth dilution in Mueller-Hinton broth. Type of experiment: cell-based, Pseudomonas aeruginosa. Particulars: for MIC PA MH+BP/CCCP: MH broth with 30 µg/ml 2,2′-bipyridyl and 50 µg/ml CCCP; for MIC PA +: with clavulanic acid (6µg/ml); for MIC: Pseudomonas aeruginosa.
Experiment [8] relates to B. anthracis sterne. The experiment can be described thus: microbe, parasite or virus in culture. Type of experiment: cell-based. The following applies: Bacillus anthracis, read-out: MIC BA.
The test system of experiment [9] is S. aureus NRS 70 (MRSA). Nature of the experiment: MIC, microbroth dilution in Mueller-Hinton broth. Particulars: Staphylococcus aureus, MRSA|NRS70, read-out: MIC MRSA. Type of experiment: cell-based. In outline:
as §1

Experiment [10] has as its system E. coli BW25113 ΔampC derivative JW4111-2. Type of experiment: cell-based, Escherichia coli.
Experiment [11] concerns P. vulgaris ATCC 33420. The experiment can be described thus: MIC, microbroth dilution in Mueller-Hinton broth. Type of experiment: cell-based. Particulars: Proteus vulgaris, ATCC33420, read-out: MIC PV.
Experiment [12] has as its system S. aureus -ATCC29213 (MSSA). The experiment can be described thus: MIC, microbroth dilution in Mueller-Hinton broth. It counts as cell-based. Particulars: Staphylococcus aureus, read-out: MIC MSSA. The method, boiled down:
as §1

Experiment [13] has as its system P. mirabilis ATCC 25933. The experiment can be described thus: MIC, microbroth dilution in Mueller-Hinton broth. Particulars: Proteus mirabilis, ATCC25933, read-out: MIC PM. Type of experiment: cell-based.

As for `CC1(C)SC2C(NC(=O)C(NC(=O)C3=C(O)CNC3=O)c3ccccc3)C(=O)N2C1C(=O)O` (centres unmarked) [Compound 2743], the MIC was below 0.2 mg/L in experiment [1]; 200 mg/L (≈ 422 µM) in experiment [2] (Mueller-Hinton broth (Table 2)); 0.78 mg/L (≈ 1.64 µM) in experiment [3]; below 0.2 mg/L in experiment [4]; 12.5 mg/L (≈ 26.3 µM) in [5] (BW25113, read-out: MIC ECΔtolC); 12.5 mg/L (≈ 26.3 µM) in experiment [5] (BW25113, read-out: MIC ECΔtolC MH). Also, the MIC came to 6.25 mg/L (≈ 13.2 µM) in experiment [5] (BW25113, read-out: MIC ECΔtolC MH+BP); 12.5 mg/L (≈ 26.3 µM) in experiment [6]; 25 mg/L (≈ 52.7 µM) in experiment [7] (PA01, read-out: MIC PA); 25 mg/L (≈ 52.7 µM) in experiment [7] (PA01, read-out: MIC PA MH); 12.5 mg/L (≈ 26.3 µM) in experiment [7] (PA01, read-out: MIC PA MH+BP); 6.25 mg/L (≈ 13.2 µM) in [7] (PA01, read-out: MIC PA MH+CCCP). Besides, the MIC in experiment [7] (PA01, read-out: MIC PA −) was found to be 25 mg/L (≈ 52.7 µM); in experiment [8] it was 0.78 mg/L (≈ 1.64 µM); in [9], 25 mg/L (≈ 52.7 µM); in experiment [10] (Escherichia coli, BW25113, read-out: MIC ECΔampC −), 12.5 mg/L (≈ 26.3 µM); in [11] it was 100 mg/L (≈ 211 µM); in [12] it was 0.78 mg/L (≈ 1.64 µM). For the same molecule, in experiment [13], the MIC was found to be 3.13 mg/L (≈ 6.6 µM). Further, the “MIC EC MH+BP/CCCP” value in experiment [2] (E. coli BW25113) was 12.5 mg/L (≈ 26.3 µM). Further, the “MIC EC +” value in experiment [2] (E. coli BW25113) came out at 12.5 mg/L. Besides, the “MIC ECΔtolC MH+BP/CCCP” value in experiment [5] stood at 1.56 mg/L (≈ 3.29 µM). Besides, in experiment [5], the “MIC ECΔtolC MH+CCCP” value was found to be 3.13 mg/L (≈ 6.6 µM). The “MIC PA MH+BP/CCCP” value in experiment [7] (P. aeruginosa PA01) was 3.13 mg/L (≈ 6.6 µM). Moreover, in experiment [7] (P. aeruginosa PA01), the “MIC PA +” value was found to be 12.5 mg/L. In addition, in experiment [10], the “MIC ECΔampC +” value amounted to 6.25 mg/L.
Consider `CC1(C)S[C@@H]2[C@H](NC(=O)[C@H](N)c3ccccc3)C(=O)N2[C@H]1C(=O)O` [ampicillin, reference compound], for which the MIC is below 0.2 mg/L in experiment [1]; 3.13 mg/L (≈ 8.96 µM) in experiment [2] (Mueller-Hinton broth (Table 2)); below 0.2 mg/L in experiment [3]; below 0.2 mg/L in experiment [4]; 3.13 mg/L (≈ 8.96 µM) in experiment [6]; above 200 mg/L in [7] (PA01, read-out: MIC PA). Also, the MIC in [7] (PA01, read-out: MIC PA MH) was above 200 mg/L; in experiment [7] (PA01, read-out: MIC PA MH+BP), above 200 mg/L; in [7] (PA01, read-out: MIC PA MH+CCCP), above 200 mg/L; in experiment [7] (PA01, read-out: MIC PA −) it was above 200 mg/L; in [8], below 0.2 mg/L; in [9], 50 mg/L (≈ 143 µM). The MIC was 100 mg/L (≈ 286 µM) in [11], below 0.2 mg/L in [12] and 3.13 mg/L (≈ 8.96 µM) in [13]. The “MIC EC MH+BP/CCCP” value in [2] (E. coli BW25113) was 0.78 mg/L (≈ 2.23 µM). Further, the “MIC EC +” value in experiment [2] (E. coli BW25113) came to 1.56 mg/L. Also, the “MIC ECΔtolC MH+BP/CCCP” value in [5] came to 0.39 mg/L (≈ 1.12 µM). Moreover, the “MIC ECΔtolC MH+CCCP” value in experiment [5] was found to be 1.56 mg/L (≈ 4.46 µM). In experiment [7] (P. aeruginosa PA01, Mueller-Hinton broth (Table 2)), the “MIC PA” value is above 200 mg/L. Moreover, the “MIC PA +” value in experiment [7] (P. aeruginosa PA01) was 100 mg/L. Moreover, the “MIC ECΔampC +” value in experiment [10] stood at 1.56 mg/L.
For the molecule `CC1(C)SC2C(NC(=O)C(NC(=O)C3=C(O)C(Cc4ccco4)NC3=O)c3ccccc3)C(=O)N2C1C(=O)O` (centres unmarked) [Compound 3002], the MIC was 0.39 mg/L (≈ 0.703 µM) in experiment [1]; 6.25 to 12.5 mg/L (≈ 11.3 to 22.5 µM) in experiment [2] (Mueller-Hinton broth (Table 2)); 1.56 mg/L (≈ 2.81 µM) in experiment [3]; 0.39 mg/L (≈ 0.703 µM) in experiment [4]; 25 mg/L (≈ 45.1 µM) in experiment [6]; 12.5 mg/L (≈ 22.5 µM) in experiment [7] (PA01, read-out: MIC PA). Moreover, the MIC in experiment [7] (PA01, read-out: MIC PA MH) was found to be 12.5 mg/L (≈ 22.5 µM); in experiment [7] (PA01, read-out: MIC PA MH+BP) it was 12.5 mg/L (≈ 22.5 µM); in experiment [7] (PA01, read-out: MIC PA MH+CCCP), 6.25 mg/L (≈ 11.3 µM); in experiment [7] (PA01, read-out: MIC PA −), 12.5 mg/L (≈ 22.5 µM); in experiment [8], 3.13 mg/L (≈ 5.64 µM); in experiment [9], 50 mg/L (≈ 90.2 µM). For the same molecule, the MIC stood at 25 mg/L (≈ 45.1 µM) in [11], 0.78 mg/L (≈ 1.41 µM) in [12] and 1.56 mg/L (≈ 2.81 µM) in experiment [13]. Moreover, the “MIC EC MH+BP/CCCP” value in [2] (E. coli BW25113) was 1.56 mg/L (≈ 2.81 µM). Moreover, the “MIC EC” value in experiment [2] (E. coli BW25113, Mueller-Hinton broth (Table 2)) was determined as 6.25 mg/L (≈ 11.3 µM). Also, the “MIC EC +” value in experiment [2] (E. coli BW25113) was 6.25 mg/L. For the same molecule, the “MIC ECΔtolC MH+BP/CCCP” value in [5] is 0.78 mg/L (≈ 1.41 µM). Also, the “MIC ECΔtolC MH+CCCP” value in experiment [5] is 1.56 mg/L (≈ 2.81 µM). In addition, the “MIC PA MH+BP/CCCP” value in experiment [7] (P. aeruginosa PA01) turned out to be 3.13 mg/L (≈ 5.64 µM). Further, the “MIC PA +” value in experiment [7] (P. aeruginosa PA01) worked out at 3.13 mg/L. Further, the “MIC ECΔampC +” value in experiment [10] came to 6.25 mg/L.
